Compounds with a hit are over-represented: about 5.1% of the library has one in this group of screens.
STAT3 inh = inhibitors of IL-6 induced STAT3 signaling; AID 862; actives 0.89% (n = 190,000); U3A cells, IL-6 STAT3-luciferase reporter, luminescence; host cell line lacks STAT1; inhibition, % at 5.5 µM;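 active means inhibition above the mean inhibition across all screened compounds plus 3 SD, cut at about 44% in these data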;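 further: 0% = DMSO only wells and 100% = 100 µM nifuroxazide control wells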
STAT1 blocker = inhibitors of IFN-gamma induced STAT1 signaling. inhibition, % at 5.5 µM. AID 920. actives 0.35% (n = 200,000). NIH 3T3 STAT1-luciferase reporter, luminescence;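 active means inhibition above a set limit, the mean inhibition across all tested compounds plus 3 SD, cut at about 34% in these data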;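 further: 0% = IFN-gamma with DMSO and 100% = IFN-gamma with 300 µM nifuroxazide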
STAT3 activator = increases IL-6 driven STAT3 reporter signal; U3A cells, IL-6 STAT3-luciferase reporter, luminescence; 100% = signal with IL-6 EC80 alone; activation (% of control), % at 5.6 µM; actives 0.91% (n = 190,000); AID 871;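 active means activation above the screen-wide mean of compound activation plus 3 SD, cut at about 130% in these data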;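 further: 0% = background luminescence of wells with medium and substrate only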
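System – human U3A cells carrying STAT3-luciferase construct · Probe or stimulus – Interleukin-6, 33 ng/mL · Schedule – compound 1 h, then IL-6 6 h at 37 °C · Signal – luminescence from STAT3-driven luciferase reporter · Evaluation – percent of IL-6-only median luminescence · Benchmarks – IL-6-only high control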
STAT1 act = STAT1 signaling activation; AID 932; actives 2.6% (n = 200,000); NIH 3T3 STAT1-luciferase reporter, IFN-gamma, luminescence; 100% = IFN-gamma alone, no compound; activation (% of control), % at 5.5 µM;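 active means activation above the screen-wide mean activation plus 3 SD, cut at about 130% in these data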;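 further: raw ratio to IFN-gamma control signal so 100% means no change and 0% no light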
APP 5'UTR act = APP 5'UTR luciferase reporter activation; SH-SY5Y APP 5'UTR luciferase reporter, luminescence; zero percent = DMSO vehicle wells; activation, % at 2 µM; actives 1% (n = 190,000); AID 1276;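 active means activation above a set limit, based on mean plus 3 SD of controls, cut at about 140% in these data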
NF-kB neuron act = compounds increasing NF-kB expression in human neuronal cells; actives 1.6% (n = 190,000); fold change at 12.5 µM; NF-kB reporter expression; hits give high values; in the data active means fold change above about 3.3
The depositor's hits bear a star.

What do the screens show for `O=C(c1cc2ccccc2o1)c1cccs1`?
STAT3 inh: 0; STAT1 blocker: -53; STAT3 activator: 102; STAT1 act: 145*; NF-kB neuron act: 2.3

What do the screens show for `CCOC(=O)N1CCN(C(=O)CSCc2ccccc2)CC1`?
STAT3 inh: -12; STAT1 blocker: -33; STAT3 activator: 108; STAT1 act: 130*; APP 5'UTR act: 55; NF-kB neuron act: 1.6

How did CCOC(=O)C1CCCN(S(=O)(=O)c2cc(OCC(N)=O)c(C)cc2Cl)C1 (centres undefined) do in these assays?
STAT3 inh: -3; STAT1 blocker: 1; STAT3 activator: 105; STAT1 act: 99; APP 5'UTR act: 4; NF-kB neuron act: 1.2

What do the screens show for `CCCCC(C)(O)C/C=C/[C@H]1[C@H](O)CC(=O)[C@@H]1CCCCCCC(=O)OC` (some centres undefined)?
STAT3 inh: 15; STAT1 blocker: 8; STAT3 activator: 89; STAT1 act: 93; APP 5'UTR act: 24; NF-kB neuron act: 1.3

What do the screens show for `O=C(NCCCn1ccnc1)C(=O)NCC1OCCCN1S(=O)(=O)c1ccccc1` (centres undefined)?
STAT3 inh: -1; STAT1 blocker: 3; STAT3 activator: 99; STAT1 act: 99; APP 5'UTR act: 11; NF-kB neuron act: 1

How did COC(=O)c1ccc(OCCOc2ccc(C(=O)OC)cc2)cc1 do in these assays?
STAT3 inh: -3; STAT1 blocker: 4; STAT3 activator: 103; STAT1 act: 102; APP 5'UTR act: -15; NF-kB neuron act: 0.94

How did CCC(=O)Nc1cccc(NC(=S)NC(=O)c2cccs2)c1 do in these assays?
STAT3 inh: -11; STAT1 blocker: -36; STAT3 activator: 109; STAT1 act: 132*; APP 5'UTR act: 32; NF-kB neuron act: 1.8

Results for N#CC(c1ccc(Cl)cc1)c1ccc2c(C(F)(F)F)cc(C(F)(F)F)nc2n1 (centres undefined) ?
STAT3 inh: 87*; STAT1 blocker: 75*; STAT3 activator: 29; STAT1 act: 31; APP 5'UTR act: 4; NF-kB neuron act: 1.3

How did CSc1ccc(-c2nnn(Cc3ccccn3)n2)cc1 do in these assays?
STAT3 inh: -9; STAT1 blocker: -43; STAT3 activator: 112; STAT1 act: 140*; APP 5'UTR act: 69; NF-kB neuron act: 2.9

Results for CCOC(=O)NC(=O)CSc1nc(C)cc(C)c1C#N ?
STAT3 inh: 28; STAT1 blocker: -26; STAT3 activator: 80; STAT1 act: 122; APP 5'UTR act: 113; NF-kB neuron act: 3.4*

Results for CC(C)Oc1cc(O)c2c(=O)c(-c3ccc(O)cc3)coc2c1 ?
STAT3 inh: 17; STAT1 blocker: -34; STAT3 activator: 85; STAT1 act: 128; APP 5'UTR act: 164*; NF-kB neuron act: 9*

What do the screens show for `Cc1ccc(NC(=O)C(OC(=O)c2ccccc2Cl)c2ccccc2)cc1Cl` (centres undefined)?
STAT3 inh: -7; STAT1 blocker: 4; STAT3 activator: 106; STAT1 act: 96; APP 5'UTR act: -15; NF-kB neuron act: 1.1

Results for FC(F)(F)c1cccc(N2CCN(CC3CC4C=CC3C4)CC2)c1 (centres undefined) ?
STAT3 inh: 9; STAT1 blocker: 9; STAT3 activator: 96; STAT1 act: 91; APP 5'UTR act: 7; NF-kB neuron act: 1.2

Results for Cc1ccc(C(=O)/C=C/NCc2ccc(F)cc2)cc1 ?
STAT3 inh: 3; STAT1 blocker: -23; STAT3 activator: 97; STAT1 act: 120; APP 5'UTR act: 0; NF-kB neuron act: 1.4

How did CSc1ccc(CN(C)CC(=O)NC(=O)NC(C)(C)C)cc1 do in these assays?
STAT3 inh: 7; STAT1 blocker: -4; STAT3 activator: 97; STAT1 act: 104; APP 5'UTR act: 13; NF-kB neuron act: 0.84

Results for COc1cc(OC)cc(-c2cc3nc(C)c(CCC(=O)O)c(C)n3n2)c1 ?
STAT3 inh: 88*; STAT1 blocker: 53*; STAT3 activator: 31; STAT1 act: 52; APP 5'UTR act: -78; NF-kB neuron act: 0.29

How did Cc1nc(NC(=O)c2ccccc2)nc2cc3c(cc12)OCO3 do in these assays?
STAT3 inh: -9; STAT1 blocker: -33; STAT3 activator: 110; STAT1 act: 129*; APP 5'UTR act: 34; NF-kB neuron act: 1.6

What do the screens show for `c1ccc(-c2cnnc(N3CCCCC3)n2)cc1`?
STAT3 inh: -2; STAT1 blocker: -46; STAT3 activator: 108; STAT1 act: 142*; APP 5'UTR act: 113; NF-kB neuron act: 1.1

What do the screens show for `S=C(NCc1ccccn1)Nc1ccc(Cl)cc1Cl`?
STAT3 inh: 3; STAT1 blocker: -6; STAT3 activator: 98; STAT1 act: 105; APP 5'UTR act: 48; NF-kB neuron act: 1.4

What do the screens show for `CC(C)Cc1cc(C(=O)NCc2ccco2)no1`?
STAT1 blocker: -35; STAT1 act: 130*; APP 5'UTR act: 22; NF-kB neuron act: 2

How did O=C(c1cc(-c2cccs2)on1)N1CCN(c2ccc(F)cc2)CC1 do in these assays?
STAT3 inh: 11; STAT1 blocker: -1; STAT3 activator: 94; STAT1 act: 101; APP 5'UTR act: -1; NF-kB neuron act: 3.4*

What do the screens show for `CC(C)N(Cc1ccccc1)C(=S)NC1CCCCC1`?
STAT3 inh: -2; STAT1 blocker: 11; STAT3 activator: 101; STAT1 act: 90; APP 5'UTR act: -7; NF-kB neuron act: 1.5

How did CC(=O)Nc1cccc(C(=O)/C=C/c2ccc(F)cc2)c1 do in these assays?
STAT3 inh: 6; STAT1 blocker: -7; STAT3 activator: 97; STAT1 act: 104; APP 5'UTR act: 25; NF-kB neuron act: 2.3

Results for O=C1c2ccccc2C(=O)C1c1ccncc1 ?
STAT3 inh: 36; STAT1 blocker: -29; STAT3 activator: 70; STAT1 act: 127; APP 5'UTR act: 95; NF-kB neuron act: 3.8*

Results for C/C(=N\NC(=O)c1nc2ccccn2c1C)c1ccco1 ?
STAT3 inh: 2; STAT1 blocker: -39; STAT3 activator: 102; STAT1 act: 136*; APP 5'UTR act: -3; NF-kB neuron act: 0.97

Results for CCOC(=O)c1[nH]c2ccc(OC)cc2c1C ?
STAT3 inh: 24; STAT1 blocker: -46; STAT3 activator: 81; STAT1 act: 142*; APP 5'UTR act: 31; NF-kB neuron act: 1.9

Results for CCn1cc(Cl)c(C(=O)Nc2ccc3c(c2)OCCO3)n1 ?
STAT3 inh: 40; STAT1 blocker: -8; STAT3 activator: 70; STAT1 act: 106; APP 5'UTR act: 137*; NF-kB neuron act: 4.1*

How did COc1nc(C)ccc1-c1noc(-c2ccco2)n1 do in these assays?
STAT3 inh: 27; STAT1 blocker: -33; STAT3 activator: 80; STAT1 act: 140*; APP 5'UTR act: 182*; NF-kB neuron act: 4.6*

What do the screens show for `CCCC(=O)Nc1nc2ccc(OC)cc2s1`?
STAT3 inh: 8; STAT1 blocker: -46; STAT3 activator: 94; STAT1 act: 144*; APP 5'UTR act: 61; NF-kB neuron act: 3.1

High-throughput results as filed in PubChem.
